In publication PMC9579399 (Clinical and Translational Science, 2022):

Tested on: healthy Chinese male subjects
Assay: Safety evaluation
Type: in vivo, human
Conditions: n = 49 per group
In short: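 AEs recorded throughout the study by investigators, including laboratory tests (hematology, biochemistry, urinalysis), vital signs, physical exams, 12-lead ECG and injection site reactions. Subjects with AEs followed until return to normal or baseline. Incidence calculated as subjects with at least one AE divided by total subjects.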

CCCCCCCCCCCCCCCC(=O)N[C@@H](CCC(=O)NCCCC[C@H](NC(=O)[C@H](C)NC(=O)[C@H](C)NC(=O)[C@H](CCC(N)=O)NC(=O)CNC(=O)[C@H](CCC(=O)O)NC(=O)[C@H](CC(C)C)NC(=O)[C@H](Cc1ccc(O)cc1)NC(=O)[C@H](CO)NC(=O)[C@H](CO)NC(=O)[C@@H](NC(=O)[C@H](CC(=O)O)NC(=O)[C@H](CO)NC(=O)[C@@H](NC(=O)[C@H](Cc1ccccc1)NC(=O)[C@@H](NC(=O)CNC(=O)[C@H](CCC(=O)O)NC(=O)[C@H](C)NC(=O)[C@@H](N)Cc1cnc[nH]1)[C@@H](C)O)[C@@H](C)O)C(C)C)C(=O)N[C@@H](CCC(=O)O)C(=O)N[C@@H](Cc1ccccc1)C(=O)N[C@H](C(=O)N[C@@H](C)C(=O)N[C@@H](Cc1c[nH]c2ccccc12)C(=O)N[C@@H](CC(C)C)C(=O)N[C@H](C(=O)N[C@@H](CCCNC(=N)N)C(=O)NCC(=O)N[C@@H](CCCNC(=N)N)C(=O)NCC(=O)O)C(C)C)[C@@H](C)CC)C(=O)O [Victoza, Liraglutide]
incidence of AEs (percentage of subjects with at least one AE): 32.7%
incidence of TRAEs (percentage of subjects with at least one TRAE): 24.5%
Number of events (AEs) (single 0.6 mg s.c.): 19
Number of events (TRAEs) (single 0.6 mg s.c.): 12
